According to ChEMBL document CHEMBL1144020, “Development of prodrug 4-chloro-3-(5-methyl-3-{[4-(2-pyrrolidin-1-ylethoxy)phenyl]amino}-1,2,4-benzotriazin-7-yl)phenyl benzoate (TG100801): a topically administered therapeutic candidate in clinical trials for the treatment of age-related macular degeneration” (J Med Chem, 2008):

What was measured:
[1] = molecular target: Vascular endothelial growth factor receptor 2 (Homo sapiens, UniProt P35968); experiment: Inhibition of VEGFR2
[2] = molecular target: Proto-oncogene tyrosine-protein kinase Src (Homo sapiens, UniProt P12931); experiment: Inhibition of Src
Proto-oncogene tyrosine-protein kinase Src, sequence (P12931 2-536 limits assumed): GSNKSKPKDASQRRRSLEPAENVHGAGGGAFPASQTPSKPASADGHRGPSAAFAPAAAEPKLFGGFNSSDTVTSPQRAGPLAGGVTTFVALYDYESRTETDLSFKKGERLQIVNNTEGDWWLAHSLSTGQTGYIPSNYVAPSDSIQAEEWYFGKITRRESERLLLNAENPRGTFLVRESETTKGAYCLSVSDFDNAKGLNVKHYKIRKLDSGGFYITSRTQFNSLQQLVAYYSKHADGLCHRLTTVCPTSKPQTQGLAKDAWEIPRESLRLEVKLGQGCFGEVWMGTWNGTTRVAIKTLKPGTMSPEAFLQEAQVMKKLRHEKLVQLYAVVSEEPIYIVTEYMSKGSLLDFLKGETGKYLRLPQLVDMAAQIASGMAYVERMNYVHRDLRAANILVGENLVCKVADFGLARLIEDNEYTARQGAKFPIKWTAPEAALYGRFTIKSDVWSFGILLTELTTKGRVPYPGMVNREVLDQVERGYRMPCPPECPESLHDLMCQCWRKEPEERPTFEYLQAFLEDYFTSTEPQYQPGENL

[3] = species on record: Mus musculus; experiment: Cmax in C57BL/6 mouse retina assessed as 4-chloro-3-{5-methyl-3-[4-(2-pyrrolidin-1-yl-ethoxy)phenylamino]benzo[1,2,4]triazin-7-yl}phenol at 172 nM instilled per eye; assay type: ADME, organism-based; design: dose 172 nM, route ophthalmic; details: in vivo, topical_or_ocular, 0.172 µM
Method in brief: (§1)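 Male C57BL/6 mice got one 10 µL eye drop of prodrug (100 µg, 172 nmol per eye). Composite sampling at 0.5, 1, 3, 7 and 24 h post-instillation. Cornea, retina and pooled sclera/choroid were collected, with plasma at euthanasia. Tissues were homogenized in RIPA and extracted with acetonitrile. Prodrug and parent were measured by LC/MS/MS against matrix standards; AUC by linear trapezoidal rule on means.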

[4] = Stability at 120 degC after 1 hr; assay type: physicochemical; details: read-out: Stability
Method in brief: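 Prodrugs at 0.5% in 0.5% HPMC/5% dextrose, pH 6.7, in closed vials, autoclaved at 120 °C for 1 h. After cooling, percent remaining was assessed by reverse-phase HPLC with diode-array and ELSD detection.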

[5] = Tmax in C57BL/6 mouse choroid/sclera at 172 nM instilled per eye; assay type: ADME, organism-based; details: topical or ocular, 172 nM per eye; method in brief: as §1
[6] = Cmax in C57BL/6 mouse choroid/sclera at 172 nM instilled per eye; assay type: ADME, organism-based; design: dose 172 nM, route ophthalmic; details: topical or ocular, 172 nM per eye; method in brief: as §1
[7] = test system: Mus musculus; experiment: Reduction of VEGF-induced retinal leak in BALB/c mouse administered topically at 210 nM q.d; assay type: functional; design: scale not given: the % may be the effect or the level left
[8] = AUC (0 to 24 hrs) in C57BL/6 mouse choroid/sclera at 172 nM instilled per eye; assay type: ADME, organism-based; design: dose 172 nM, time < 24 hr, route ophthalmic; details: topical or ocular, 172 nM per eye; method in brief: as §1
[9] = Stability in Dutch-belted rabbit eye assessed as hydrolysis rate; assay type: ADME, tissue-based, Oryctolagus cuniculus
Method in brief: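 Two Dutch-Belted rabbit eyeballs were homogenized in 1× RIPA buffer. Prodrug (from 1 mg/mL DMSO stock) was added to a final 5 µg/mL and kept at 37 °C, sampled at 0, 0.25, 1, 2 and 6 h. Controls were prodrug in RIPA buffer for 120 min at 37 °C. Supernatants were analyzed by LC/MS/MS for prodrug and released parent phenol.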

[10] = Plasma concentration in C57BL/6 mouse after 24 hrs; assay type: ADME, organism-based
[11] = Tmax in C57BL/6 mouse retina at 172 nM instilled per eye; assay type: ADME, organism-based; details: topical or ocular, 172 nM per eye; method in brief: as §1
[12] = Cmax in C57BL/6 mouse retina at 172 nM instilled per eye; assay type: ADME, organism-based; design: dose 172 nM, route ophthalmic; details: topical or ocular, 172 nM per eye; method in brief: as §1
[13] = Tmax in C57BL/6 mouse cornea at 172 nM instilled per eye; assay type: ADME, organism-based; details: topical or ocular, 172 nM per eye; method in brief: as §1
[14] = species on record: Mus musculus; experiment: Tmax in C57BL/6 mouse cornea assessed as 4-chloro-3-{5-methyl-3-[4-(2-pyrrolidin-1-yl-ethoxy)phenylamino]benzo[1,2,4]triazin-7-yl}phenol at 172 nM instilled per eye; assay type: ADME, organism-based; details: in vivo, topical_or_ocular, 0.172 µM; method in brief: as §1
[15] = species on record: Mus musculus; experiment: Tmax in C57BL/6 mouse plasma assessed as 4-chloro-3-{5-methyl-3-[4-(2-pyrrolidin-1-yl-ethoxy)phenylamino]benzo[1,2,4]triazin-7-yl}phenol at 172 nM instilled per eye; assay type: ADME, organism-based; details: in vivo, topical_or_ocular, 0.172 µM; method in brief: as §1
[16] = species on record: Mus musculus; experiment: AUC (0 to 24 hrs) in C57BL/6 mouse retina assessed as 4-chloro-3-{5-methyl-3-[4-(2-pyrrolidin-1-yl-ethoxy)phenylamino]benzo[1,2,4]triazin-7-yl}phenol at 172 nM instilled per eye; assay type: ADME, organism-based; design: time < 24 hr, dose 172 nM, route ophthalmic; details: in vivo, topical_or_ocular, 0.172 µM; method in brief: as §1
[17] = AUC (0 to 24 hrs) in C57BL/6 mouse retina at 172 nM instilled per eye; assay type: ADME, organism-based; design: dose 172 nM, time < 24 hr, route ophthalmic; details: topical or ocular, 172 nM per eye; method in brief: as §1
[18] = species on record: Mus musculus; experiment: Cmax in C57BL/6 mouse choroid/sclera assessed as 4-chloro-3-{5-methyl-3-[4-(2-pyrrolidin-1-yl-ethoxy)phenylamino]benzo[1,2,4]triazin-7-yl}phenol at 172 nM instilled per eye; assay type: ADME, organism-based; design: dose 172 nM, route ophthalmic; details: in vivo, topical_or_ocular, 0.172 µM; method in brief: as §1
[19] = AUC (0 to 24 hrs) in C57BL/6 mouse cornea at 172 nM instilled per eye; assay type: ADME, organism-based; design: time < 24 hr, dose 172 nM, route ophthalmic; details: topical or ocular, 172 nM per eye; method in brief: as §1
[20] = species on record: Mus musculus; experiment: Tmax in C57BL/6 mouse retina assessed as 4-chloro-3-{5-methyl-3-[4-(2-pyrrolidin-1-yl-ethoxy)phenylamino]benzo[1,2,4]triazin-7-yl}phenol at 172 nM instilled per eye; assay type: ADME, organism-based; details: in vivo, topical_or_ocular, 0.172 µM; method in brief: as §1
[21] = species on record: Mus musculus; experiment: Tmax in C57BL/6 mouse choroid/sclera assessed as 4-chloro-3-{5-methyl-3-[4-(2-pyrrolidin-1-yl-ethoxy)phenylamino]benzo[1,2,4]triazin-7-yl}phenol at 172 nM instilled per eye; assay type: ADME, organism-based; details: in vivo, topical_or_ocular, 0.172 µM; method in brief: as §1
[22] = species on record: Mus musculus; experiment: Cmax in C57BL/6 mouse plasma assessed as 4-chloro-3-{5-methyl-3-[4-(2-pyrrolidin-1-yl-ethoxy)phenylamino]benzo[1,2,4]triazin-7-yl}phenol at 172 nM instilled per eye; assay type: ADME, organism-based; design: dose 172 nM, route ophthalmic; details: in vivo, topical_or_ocular, 0.172 µM; method in brief: as §1
[23] = molecular target: Tyrosine-protein kinase Yes (Homo sapiens, UniProt P07947); experiment: Inhibition of YES
Tyrosine-protein kinase Yes, sequence (P07947 whole entry): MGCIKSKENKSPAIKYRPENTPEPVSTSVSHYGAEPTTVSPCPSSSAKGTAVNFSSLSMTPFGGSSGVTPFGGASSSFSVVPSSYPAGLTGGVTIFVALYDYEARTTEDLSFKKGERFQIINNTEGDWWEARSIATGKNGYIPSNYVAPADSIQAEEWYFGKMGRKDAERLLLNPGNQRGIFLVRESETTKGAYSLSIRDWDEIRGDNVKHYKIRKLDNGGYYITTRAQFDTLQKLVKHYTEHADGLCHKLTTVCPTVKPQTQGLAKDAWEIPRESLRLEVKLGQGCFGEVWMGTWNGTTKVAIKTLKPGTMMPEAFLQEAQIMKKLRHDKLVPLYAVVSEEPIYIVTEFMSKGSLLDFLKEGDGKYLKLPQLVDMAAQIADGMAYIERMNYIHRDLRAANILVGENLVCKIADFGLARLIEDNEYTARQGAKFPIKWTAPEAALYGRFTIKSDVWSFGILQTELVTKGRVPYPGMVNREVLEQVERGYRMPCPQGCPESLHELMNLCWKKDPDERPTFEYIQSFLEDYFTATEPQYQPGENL

[24] = species on record: Mus musculus; experiment: AUC (0 to 24 hrs) in C57BL/6 mouse cornea assessed as 4-chloro-3-{5-methyl-3-[4-(2-pyrrolidin-1-yl-ethoxy)phenylamino]benzo[1,2,4]triazin-7-yl}phenol at 172 nM instilled per eye; assay type: ADME, organism-based; design: time < 24 hr, dose 172 nM, route ophthalmic; details: in vivo, topical_or_ocular, 0.172 µM; method in brief: as §1
[25] = test system: Mus musculus; experiment: Reduction of bruch's membrane rupture in laser-induced choroidoal neovascularization in mouse administered topically at 1.83% w/v after 14 days relative to control; assay type: functional; design: scale not given: the % may be the effect or the level left
Method in brief: (§2)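 Laser rupture of Bruch's membrane in female C57BL/6J mice aged 4–5 weeks, ketamine-anesthetized; only bubble-forming burns were counted. Eight mice/group got one 10 µL drop of vehicle, 0.61% or 1.83% w/v prodrug t.i.d., 4 h apart, with the fellow eye untreated; a fourth group had no treatment. On day 14, mice were perfused with fluorescein-dextran and CNV area was measured on choroidal flatmounts. Linear mixed model with Dunnett adjustment.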

[26] = species on record: Mus musculus; experiment: AUC (0 to 24 hrs) in C57BL/6 mouse choroid/sclera assessed as 4-chloro-3-{5-methyl-3-[4-(2-pyrrolidin-1-yl-ethoxy)phenylamino]benzo[1,2,4]triazin-7-yl}phenol at 172 nM instilled per eye; assay type: ADME, organism-based; design: dose 172 nM, time < 24 hr, route ophthalmic; details: in vivo, topical_or_ocular, 0.172 µM; method in brief: as §1
[27] = species on record: Mus musculus; experiment: Cmax in C57BL/6 mouse cornea assessed as 4-chloro-3-{5-methyl-3-[4-(2-pyrrolidin-1-yl-ethoxy)phenylamino]benzo[1,2,4]triazin-7-yl}phenol at 172 nM instilled per eye; assay type: ADME, organism-based; design: dose 172 nM, route ophthalmic; details: in vivo, topical_or_ocular, 0.172 µM; method in brief: as §1
[28] = Cmax in C57BL/6 mouse cornea at 172 nM instilled per eye; assay type: ADME, organism-based; design: dose 172 nM, route ophthalmic; details: topical or ocular, 172 nM per eye; method in brief: as §1
[29] = test system: Mus musculus; experiment: Reduction of bruch's membrane rupture in laser-induced choroidoal neovascularization in mouse administered topically at 0.61% w/v after 14 days relative to control; assay type: functional; design: scale not given: the % may be the effect or the level left; method in brief: as §2

Vascular endothelial growth factor receptor 2, sequence (P35968 whole entry): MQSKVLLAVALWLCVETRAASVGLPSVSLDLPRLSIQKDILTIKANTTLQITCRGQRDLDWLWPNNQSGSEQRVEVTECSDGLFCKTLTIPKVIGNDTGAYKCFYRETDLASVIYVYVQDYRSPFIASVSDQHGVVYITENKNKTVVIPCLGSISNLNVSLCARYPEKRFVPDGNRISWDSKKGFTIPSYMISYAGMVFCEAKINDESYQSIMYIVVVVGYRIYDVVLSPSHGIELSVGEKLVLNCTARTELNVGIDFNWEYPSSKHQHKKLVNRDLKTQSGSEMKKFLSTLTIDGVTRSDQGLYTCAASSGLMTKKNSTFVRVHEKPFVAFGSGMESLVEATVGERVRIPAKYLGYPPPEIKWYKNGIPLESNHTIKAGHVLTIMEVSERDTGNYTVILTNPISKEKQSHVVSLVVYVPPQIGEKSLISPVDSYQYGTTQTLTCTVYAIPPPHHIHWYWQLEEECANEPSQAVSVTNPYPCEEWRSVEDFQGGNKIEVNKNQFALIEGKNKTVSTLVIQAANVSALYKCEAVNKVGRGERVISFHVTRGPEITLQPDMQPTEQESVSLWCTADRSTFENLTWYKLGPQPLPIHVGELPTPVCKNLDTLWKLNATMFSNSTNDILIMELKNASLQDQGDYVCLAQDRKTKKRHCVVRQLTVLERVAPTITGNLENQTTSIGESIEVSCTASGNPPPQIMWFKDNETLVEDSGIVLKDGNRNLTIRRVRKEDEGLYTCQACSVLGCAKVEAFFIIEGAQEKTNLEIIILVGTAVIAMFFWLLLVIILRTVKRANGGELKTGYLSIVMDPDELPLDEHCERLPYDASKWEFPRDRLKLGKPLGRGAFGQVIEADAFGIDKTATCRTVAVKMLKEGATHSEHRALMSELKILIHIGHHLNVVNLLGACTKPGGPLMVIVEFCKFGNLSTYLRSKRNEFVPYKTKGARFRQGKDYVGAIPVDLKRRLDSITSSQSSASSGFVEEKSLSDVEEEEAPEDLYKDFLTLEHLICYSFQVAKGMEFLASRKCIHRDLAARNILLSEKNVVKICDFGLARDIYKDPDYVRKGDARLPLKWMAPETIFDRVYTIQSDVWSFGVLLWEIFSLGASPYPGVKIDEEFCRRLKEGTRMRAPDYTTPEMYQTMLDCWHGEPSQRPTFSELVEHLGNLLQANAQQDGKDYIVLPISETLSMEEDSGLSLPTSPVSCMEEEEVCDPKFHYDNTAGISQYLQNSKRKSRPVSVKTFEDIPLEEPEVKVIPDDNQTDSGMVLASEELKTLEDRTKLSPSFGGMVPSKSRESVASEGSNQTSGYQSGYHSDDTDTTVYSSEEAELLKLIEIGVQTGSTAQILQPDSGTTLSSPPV

Cc1cc(-c2ccccc2Cl)cc2nnc(Nc3ccc(OCCN4CCCC4)cc3)nc12
IC50 [1]: 1900 nM

Cc1cc(-c2cc(O)ccc2Cl)cc2nnc(Nc3ccc(S(=O)(=O)NCCN4CCCC4)cc3)nc12
IC50 [1]: 4.7 nM

Cc1cc(-c2cc(O)ccc2Cl)cc2nnc(Nc3ccc(CCCN4CCCC4)cc3)nc12
IC50 [2]: 1.5 nM | IC50 [1]: 2.7 nM

Cc1cc(-c2cc(OC(=O)c3ccccc3)ccc2Cl)cc2nnc(Nc3ccc(OCCN4CCCC4)cc3)nc12 [TG100-801]
Cmax [3]: 2400 nM | remaining at 1 h [4]: > 90% | Tmax at 0.172 µM [5]: 24 h | Cmax at 0.172 µM [6]: 27 µM | Activity [7]: 100% | AUC(0-t) at 24 h, 0.172 µM [8]: 430 µg·h/mL | Stability [9]: 288 ng/mL/h | concentration at 24 h [10]: < 1 ng/mL | Tmax at 0.172 µM [11]: 24 h | IC50 [2]: ≥ 10000 nM | Cmax at 0.172 µM [12]: 5.3 µM | Tmax at 0.172 µM [13]: 24 h | Tmax [14]: 7 h | Tmax [15]: 24 h | AUC [16]: 35 µg·h/mL | AUC(0-t) at 24 h, 0.172 µM [17]: 63000 ng·h/mL | Cmax [18]: 29 µM | AUC(0-t) at 24 h, 0.172 µM [19]: 55000 ng·h/mL | Tmax [20]: 24 h | Tmax [21]: 24 h | Cmax [22]: 5 nM | IC50 [23]: ≥ 2500 nM | IC50 [1]: ≥ 10000 nM | AUC [24]: 670 µg·h/mL | Activity [25]: 35% | AUC [26]: 540 µg·h/mL | Cmax [27]: 33 µM | Cmax at 0.172 µM [28]: 3.7 µM | Activity [29]: 46%

CC(=O)Oc1ccc(Cl)c(-c2cc(C)c3nc(Nc4ccc(OCCN5CCCC5)cc4)nnc3c2)c1
remaining at 1 h [4]: < 20%

Cc1cc(-c2ccccc2)cc2nnc(Nc3ccc(OCCN4CCCC4)cc3)nc12
IC50 [1]: 530 nM

Cc1cc(-c2cc(OC(=O)C(C)(C)C)ccc2Cl)cc2nnc(Nc3ccc(OCCN4CCCC4)cc3)nc12
remaining at 1 h [4]: > 90% | Stability [9]: 172 ng/mL/h

Cc1cc(-c2cc(O)ccc2Cl)cc2nnc(Nc3ccc(C(=O)N4CCNCC4)cc3)nc12
IC50 [1]: 1.8 nM

Cc1cccc(C)c1C(=O)Oc1ccc(Cl)c(-c2cc(C)c3nc(Nc4ccc(OCCN5CCCC5)cc4)nnc3c2)c1
remaining at 1 h [4]: > 90% | Stability [9]: 1.1 ng/mL/h
